Bioassay records as filed in PubChem BioAssay.
FN deposit inh = fibronectin deposition inhibition; 350,000 compounds, 0.086% hits; AH1F fibroblasts, Alexa488-fibronectin deposition fluorescence, overnight; inhibition, % at 12.6 µM;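 active = mean inhibition across replicates of 30% or more, regardless of how many single replicates reach that level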;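 also: positive control wells lacked labelled fibronectin entirely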
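Assay system: AH1F fibroblasts / Quantity: 10000 cells per well / Medium: DMEM plus 2% serum, read in PBS / Reagent: labelled fibronectin 24 nM / Dosing: single dose, pinned / Times: 1 h cell attachment, overnight exposure to compound and label / Signal: fluorescence, ex 485 nm, em 525 nm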
Efflux pump mplx = inhibitors of Candida antifungal efflux pumps expressed in yeast. S. cerevisiae Candida pump triplex, Nile Red efflux. inhibition, % at 10 µM. 330,000 compounds, 0.44% hits. AID 485275;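 active = plate passing quality check with inhibition over a set limit, or well fluorescence over plate mean plus 4 SD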;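 also: Nile Red retained in pooled yeast measured as flow cytometry median fluorescence; 0% = buffer negative control and 100% = Enniatin B positive control; higher means more Nile Red kept so more efflux inhibition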
SR-BI DiI inh = inhibitors of mouse SR-BI mediated HDL lipid uptake; inhibition, % at 12.5 µM; ldlA[mSR-BI] CHO cells, DiI-HDL uptake fluorescence, 3 h; 320,000 compounds, 0.96% hits; Q61009;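 active = mean replicate inhibition of at least 70% and a set share of replicates each scoring 70 or more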;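 also: 0% = median of neutral control wells and 100% = median of positive control wells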
Target sequence (Q61009 whole entry, looked up): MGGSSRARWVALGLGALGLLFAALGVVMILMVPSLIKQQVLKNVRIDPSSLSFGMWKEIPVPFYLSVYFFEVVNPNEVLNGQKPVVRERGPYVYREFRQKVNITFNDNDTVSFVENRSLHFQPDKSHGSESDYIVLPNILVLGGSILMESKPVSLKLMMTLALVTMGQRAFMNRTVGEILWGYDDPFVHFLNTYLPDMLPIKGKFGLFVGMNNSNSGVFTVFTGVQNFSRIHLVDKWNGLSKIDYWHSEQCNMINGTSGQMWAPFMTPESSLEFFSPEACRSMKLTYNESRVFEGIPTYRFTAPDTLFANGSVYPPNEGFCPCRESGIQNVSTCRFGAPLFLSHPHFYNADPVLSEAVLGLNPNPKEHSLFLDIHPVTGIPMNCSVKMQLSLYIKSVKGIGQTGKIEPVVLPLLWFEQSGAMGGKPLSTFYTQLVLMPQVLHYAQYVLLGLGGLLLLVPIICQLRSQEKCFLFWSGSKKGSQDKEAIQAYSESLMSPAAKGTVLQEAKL
CaV13 FRET inh = Disruptors of the CACNA1D IQ motif to Ca2+-dependent inactivation inhibitor domain association, primary screening, Förster resonance energy transfer in intact living …; HEK cells, CFP/YFP FRET ICDI-IQ, plate reader, 10 min; percent FRET-ratio fall versus neutral wells; inhibition, % at 12.3 µM; 340,000 compounds, 0.098% hits; AID 743397;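 active = mean replicate inhibition of at least 30% and at least 1% of replicates passing that level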;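 also: 0% = median of the neutral control wells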
SR-BI uptake up = SR-BI HDL lipid transfer activation. 320,000 compounds, 0.096% hits. activation, % at 12.5 µM. CHO ldlA[mSR-BI] cells, DiI-HDL uptake fluorescence, 3 h; 100 = double the neutral-control signal. AID 504775;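 active = mean replicate activation of at least 60% and every replicate at or above 60%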;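 also: 0% = median plate neutral-control signal and 100% = twice that signal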
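Material: SR-BI-overexpressing, LDLR-lacking CHO cells | Dosing: Single compound concentration, delivered by pin transfer | Probe or stimulus: Labelled HDL, 10 µg/mL | Signal: Bottom-read cell fluorescence after medium removal, ex 550/em 595 nm | Schedule: 3 h, 37 °C | Evaluation: HDL uptake via cellular fluorescence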
* = called active by the depositor; nt = no result given; + = active, no number. This is a sample that favours compounds with a hit; in the whole collection about 1.2% have one here.

SMILES	FN deposit inh	Efflux pump mplx	SR-BI DiI inh	CaV13 FRET inh	SR-BI uptake up
COc1cc(/C=C(\C#N)c2nc3ccccc3[nH]2)c([N+](=O)[O-])cc1OCc1ccccc1	nt	-0.1	84.9*	-5.7	-84.9
C#CCOc1c(/C=C\c2nc(O)c([N+](=O)[O-])c(=O)[nH]2)cc(Br)cc1OC	-8.7	0.0	-17.1	-18.3	17.1
C[C@H]1CN([C@@H](C)CO)C(=O)c2cccc(NC(=O)c3ccc(-c4nccs4)cc3)c2O[C@H]1CN(C)S(=O)(=O)c1ccc(Cl)cc1	4.5	nt	nt	nt	nt
Cn1cc(C(=O)c2ccc(Cl)cc2Cl)cc1C(=O)N/N=C(\N)COc1cccc(C(F)(F)F)c1	nt	0.1	80.8*	-4.7	-80.8
COc1ccc(-c2sc3ccccc3c2/C=C/c2ccc(N)cc2)cc1	1.5	-0.2	39.5	-10.7	-39.5
Cc1cc(NC(=O)CCC(=O)N(CC(=O)NC2CCCC2)Cc2ccc3c(c2)OCO3)no1	-7.2	-0.3	0.9	-5.5	-0.9
Cc1cccc(S(=O)(=O)N2C[C@@H](O)COC[C@@H]3O[C@H](CC(=O)NCc4ccc5c(c4)OCO5)CC[C@H]32)c1	-6.5	nt	nt	nt	nt
NC(=O)[C@H]1CC2(CC(c3cccc(NC(=O)COc4ccc(Cl)cc4)c3)=NO2)CN1C(=O)c1ccccc1C(=O)c1ccccc1 (some centres not stated)	9.1	-0.1	76.7*	-9.5	-76.6
COC(=O)C[C@H]1C[C@@H]2c3cc(NC(=O)Nc4ccc(C(F)(F)F)cc4)ccc3O[C@@H]2[C@@H](CO)O1	4.1	nt	nt	nt	nt
CCOc1ccccc1NC(=O)/C=C/c1ccccc1[N+](=O)[O-]	2.0	2.7	82.1*	-5.3	-82.1
NS(=O)(=O)c1ccc(NC(=S)Nc2ccc(S(=O)(=O)N3CCCC3)cc2)cc1	nt	-0.1	7.3	-6.6	-7.3
CCOC(=O)c1sc2nc(N3CCOCC3)c3c(c2c1N)CCCC3	-43.1	0.1	73.9*	-4.1	-73.9
COc1cccc(CN2[C@@H](CO)[C@@H](c3ccccc3)C23CN(Cc2ccccc2OC)C3)c1	-12.2	nt	nt	nt	nt
COc1ccccc1NC(=O)Cn1cnc2sc(C(=O)Nc3ccc(OC)c(OC)c3)c(C)c2c1=O	0.1	0.0	83.0*	-2.4	-83.0
CN(C)C(=O)c1ccc(-c2ccc([C@@H]3[C@@H](CO)N4C(=O)CN(C(=O)C5CCC5)C[C@@H]34)cc2)cc1	12.8	nt	nt	nt	nt
O=C(N/N=C/c1cc([N+](=O)[O-])ccc1O)c1cc(-c2ccccc2)nc2ccccc12	8.4	-0.3	128.6*	-3.8	-128.6
COc1cccc(S(=O)(=O)N(C)C[C@@H]2Oc3cc(C4=CCCC4)ccc3S(=O)(=O)N([C@@H](C)CO)C[C@H]2C)c1	10.4	nt	nt	nt	nt
CCC1(CC)NC(=O)N(CC(=O)OC(C)C(=O)Nc2ccc(Cl)cn2)C1=O (configuration not stated)	4.9	0.0	-4.5	-5.6	4.5
Cc1ccc(-c2nc(NC(=O)c3nn(C)cc3[N+](=O)[O-])sc2C)cc1C	nt	-0.1	73.9*	-8.8	-73.9
CON(C)C(=O)/C=C/CCCCNC(=O)OC(C)(C)C	3.7	-0.1	-63.5	-5.4	63.5*
COc1ccc(OCc2cc(C(=O)NC(C)Cc3cccnc3)no2)c(Cl)c1 (configuration not stated)	7.0	-0.1	22.3	-5.8	-22.3
CCS(=O)(=O)NCc1ccc2[nH]c3c(c2c1)CCCC3	nt	1.3*	nt	nt	nt
N#CC1=C(S)N(c2ccccc2)C(c2ccc(-c3cc(Cl)ccc3Cl)o2)NC1=O (configuration not stated)	7.7	0.5*	-3.0	12.0	3.0
CO[C@@H]1CN(C)C(=O)c2cc(NC(C)=O)ccc2OC[C@H](C)N(Cc2cccc(F)c2)C[C@@H]1C	2.0	nt	nt	nt	nt
COc1cc(/C=C2\SC(=S)N(NS(=O)(=O)c3ccccc3)C2=O)ccc1O	0.3	0.2	-22.8	-5.9	22.8
Cc1ccccc1C(=O)N1CCN(c2ccc(NC(=O)c3cccnc3Cl)cc2)CC1	-3.9	-0.1	76.4*	-2.4	-76.4
COc1ccc(C(=O)Nc2cc(C)nn2-c2nc3ccccc3[nH]2)c(OC)c1	11.8	0.1	75.3*	-2.3	-75.3
CCC(C)NC(=O)CC(C)C (configuration not stated)	11.0	0.1	8.9	-7.0	-8.9
